Paper PMC9053952 (RSC Advances, 2020)
pIC50: −log10 of the molar value. “Also recorded” adds a separate entry of the source. Starred links: 1 amine or outer side, 2 acyl side, 3 side chain; linkers in the order of their positions; H or OH if unused. Non-standard residues stand in square brackets, D forms with d. Residues, ends and D or L forms follow the SMILES beside them. *: point of attachment. X2 = COc1ccc([N+]2=NC(C#N)=NN(c3ccc(-c4cn(CCCC[C@H](N[*:1])C(=O)[*:2])nn4)cc3)[B-]2(F)F)cc1; Octanoyl = CCCCCCCC(=O)*; Dap = NC[C@H](N)C(=O)O

Columns and labels:
Photophysical properties = format: physicochemical; details: in DMSO; for λabs (absorption maximum): UV-Vis spectrophotometer; for ΦF (fluorescence quantum yield): comparative method, [Ru(bpy)3][PF6]2 as relative standard
How it was run: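 Measurements were made in DMSO. UV-Vis absorption and excitation/emission spectra were recorded. Molar extinction coefficient was taken from the slope of absorbance versus concentration over seven solutions of known concentration. Fluorescence quantum yield was determined by the comparative method against the [Ru(bpy)3][PF6]2 standard.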

GHSR-1a = GHSR-1a (Homo sapiens, UniProt Q92847); assay: Radioligand competitive binding assay, GHSR-1a
How it was run: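 Competition binding used membranes from HEK293 cells transiently transfected with GHSR-1a (50 000 cells/tube) and human [125I]-ghrelin(1–28) (15 000 cpm/tube). Test peptide was run at 10−11 to 10−5 M, with incubation for 20 min at 550 rpm. Unbound radioligand was removed and bound activity gamma-counted. Human ghrelin(1–28) served as reference. IC50 came from nonlinear regression; assays were run in triplicate.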

[1] = test system: OVCAR-8 cells stably transfected with GHSR-1a; assay: Confocal fluorescence microscopy of OVCAR-8 cells transfected with GHSR-1a; format: cell-based; details: 0.1 μM, 1 h, 37 °C
How it was run: (§1)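 OVCAR-8 cells, either stably transfected with GHSR-1a or parental, were detached with trypsin-free dissociation buffer and seeded at 50 000 cells/well on coverslips. They were cultured overnight in RPMI/10% FBS at 37 °C, 5% CO2. Test compound at 0.1 μM was added in serum-free RPMI for 1 h at 37 °C. Cells were washed three times with PBS, fixed in 4% paraformaldehyde and mounted with DAPI. Confocal settings: ex 559 nm, em 598–698 nm; 40× and 60× objectives.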

parental OVCAR-8 cells = assay: Confocal fluorescence microscopy of parental OVCAR-8 cells; format: cell-based; details: low expression of GHSR-1a
How it was run: as §1

GRPR = GRPR (Homo sapiens, UniProt P30550); assay: Radioligand competitive binding assay, GRPR
How it was run: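 Whole-cell competition binding used PC-3 cells (500 000/vial) grown in F-12K/10% FBS, with [125I]Tyr4-bombesin as radioligand. Test peptide was run at 10−12 to 10−6 M, shaking at 550 rpm for 1 h at 37 °C. Cells were centrifuged, the pellet washed with 50 mM Tris pH 7.4, and bound activity gamma-counted. IC50 came from nonlinear regression; assays were run in triplicate.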

PC-3 cells = assay: Confocal fluorescence microscopy of PC-3 cells; format: cell-based; details: 0.5 μM, 1 h, 37 °C
How it was run: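 PC-3 cells, with native GRPR, were detached with trypsin-free dissociation buffer and seeded at 50 000 cells/well on coverslips. They were cultured overnight in F-12K/10% FBS at 37 °C, 5% CO2. Test compound at 0.5 μM was added in serum-free F-12K for 1 h at 37 °C, alone or with a 10-fold molar excess of the unlabelled parent peptide as blocker. Cells were PBS-washed three times, fixed in 4% paraformaldehyde and mounted with DAPI. Confocal settings: ex 559 nm, em 605–705 nm.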

GRPR in PC-3 cells = assay: Blocking study in PC-3 cells with parent peptide 3; format: cell-based; details: 0.5 μM 7, 1 h, 37 °C; 10-fold molar excess of 3

Sequence of GRPR (P30550 whole entry): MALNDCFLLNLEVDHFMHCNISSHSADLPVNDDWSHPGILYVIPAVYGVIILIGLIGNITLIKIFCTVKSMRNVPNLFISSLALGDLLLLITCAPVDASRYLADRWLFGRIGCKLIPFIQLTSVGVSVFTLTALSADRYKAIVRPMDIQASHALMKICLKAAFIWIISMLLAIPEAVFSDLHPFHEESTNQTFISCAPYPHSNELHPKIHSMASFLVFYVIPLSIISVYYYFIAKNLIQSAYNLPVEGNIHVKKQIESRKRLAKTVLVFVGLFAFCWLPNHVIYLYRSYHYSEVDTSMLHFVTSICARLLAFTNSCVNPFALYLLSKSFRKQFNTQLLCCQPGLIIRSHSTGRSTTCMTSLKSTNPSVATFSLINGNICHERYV
Sequence of GHSR-1a (Q92847 whole entry): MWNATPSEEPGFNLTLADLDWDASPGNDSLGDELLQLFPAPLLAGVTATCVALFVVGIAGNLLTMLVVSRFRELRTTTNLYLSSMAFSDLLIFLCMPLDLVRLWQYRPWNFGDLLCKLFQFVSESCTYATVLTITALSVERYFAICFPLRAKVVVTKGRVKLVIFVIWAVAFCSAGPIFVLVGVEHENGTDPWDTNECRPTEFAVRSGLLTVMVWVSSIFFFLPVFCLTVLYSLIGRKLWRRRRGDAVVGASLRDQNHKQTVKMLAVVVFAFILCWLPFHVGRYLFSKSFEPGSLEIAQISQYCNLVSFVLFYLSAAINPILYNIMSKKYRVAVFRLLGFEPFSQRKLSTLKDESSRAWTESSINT

Row | Compound | λem (emission maximum) (Photophysical properties) [nm] | λabs (absorption maximum) (Photophysical properties) [nm] | ΦF (fluorescence quantum yield) (Photophysical properties) [%] | pIC50 (GHSR-1a) | receptor affinity relative to parent peptide (in words) (GHSR-1a; vs parent peptide 2, GHSR-1a) | specific binding for GHSR-1a by confocal fluorescence microscopy [1] | cellular uptake (red emission) (parental OVCAR-8 cells) | ε (molar extinction coefficient) (Photophysical properties; slope of absorbance against concentration, seven solutions) | pIC50 (GRPR) | receptor affinity relative to parent peptide (in words) (GRPR; vs parent peptide 3, GRPR) | specific binding for GRPR by confocal fluorescence microscopy (PC-3 cells) | displacement by parent peptide 3 (GRPR in PC-3 cells)
1 | CCCCCCCC(=O)NC[C@H](NC(=O)[C@H](CO)NC(=O)CN)C(=O)N[C@@H](Cc1ccccc1)C(=O)N[C@@H](CC(C)C)C(=O)N[C@@H](CO)C(=O)N1CCC[C@H]1C(=O)N[C@H](C(=O)N[C@@H](CCCCn1cc(-c2ccc(N3N=C(C#N)N=[N+](c4ccc(OC)cc4)[B-]3(F)F)cc2)nn1)C(N)=O)[C@@H](C)O [Compound 5, [Dpr(octanoyl)^3,Thr^8,Lys(triazole-formazanate)^9]ghrelin(1–9)] (H-GS[Dap](Octanoyl)FLSPT[X2]-NH2; N-terminus assumed) | 688 | 560 | 21 | 7.05 | decrease in receptor affinity | specific binding of 5 for GHSR-1a | minimal uptake of 5 |  |  |  |  | 
2 | CCCC[C@H](NC(=O)[C@H](Cc1ccccc1)NC(=O)[C@H](Cc1c[nH]cn1)NC(=O)CCNC(=O)[C@@H](NC(=O)[C@H](C)NC(=O)[C@H](Cc1c[nH]c2ccccc12)NC(=O)[C@H](CCC(N)=O)NC(=O)[C@@H](Cc1ccccc1)NC(=O)COCC(=O)NCCOCCOCCOCCOCCOCCOCCOCCOCCn1cc(-c2ccc([N+]3=NC(C#N)=NN(c4ccc(OC)cc4)[B-]3(F)F)cc2)nn1)C(C)C)C(N)=O [Compound 7] (HELM PEPTIDE1{[COc1ccc(N2N=C(C#N)N=[N+](c3ccc(-c4cn(CCOCCOCCOCCOCCOCCOCCOCCOCCNC(=O)COCC(=O)[*:2])nn4)cc3)[B-]2(F)F)cc1].[dF].Q.W.A.V.[bAla].H.F.[Nle].[am]}$$$$V2.0) | 690 | 555 | 12 |  |  |  |  | 31 900 M^−1 cm^−1 | 7.79 | decrease in receptor affinity | analogue 7 for GRPR was demonstrated; also recorded: specific binding of analogue 7 to GRPR | displacement of 7 by 10-fold molar excess of 3
